# High-throughput results from PubChem.
# Rows were chosen to be rich in hits. Some 29% of all compounds tested hit in one or more screens of this group.
# E coli WT exp – E. coli BW25113 growth inhibition, expanded screen; OD600 absorbance; growth inhibition, % at 100 µM; 0.15% of 98,000 active;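 active means growth inhibition above about 50% at one test dose, limit read from the data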;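 further: growth measured after 20 h incubation at 37 °C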
# CYP2C19 inh – blocks human cytochrome P450 2C19 | P33261 | CYP2C19 Supersomes, luciferin-H EGE luminescence, 30 min | inhibition, % at 5 µM | 21% of 96,000 active | AID 778;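 active means CYP2C19 inhibition above a set limit at 5 µM in the primary screen, cut at about 50% in these data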;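 further: plate controls were negative control wells for no effect and 2.5 mM tranylcypromine positive control for full effect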
# CYP2C19 act – cytochrome P450 2C19 (human) activation. P33261. recombinant CYP2C19, luciferin-H EGE luminescence; stronger effect = higher value; 0 = fully inhibited enzyme, 1 = untreated enzyme. activation factor at 5 µM. 96,000 tested, under 10 active. AID 1025;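 active means activation factor of at least 2 at 5 µM in the primary screen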;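 further: 0 = wells with 2.5 mM tranylcypromine and 1 = vehicle-only wells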
# CYP2C9 inh – inhibitors of human CYP2C9; P11712; CYP2C9 Supersomes, luciferin-H conversion, luminescence; inhibition, % at 5 µM; 20% of 96,000 active;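 active means blocking of liver enzyme CYP2C9 beyond about 50% at 5 µM, limit read from the data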
# Target sequence (P11712 whole entry, looked up): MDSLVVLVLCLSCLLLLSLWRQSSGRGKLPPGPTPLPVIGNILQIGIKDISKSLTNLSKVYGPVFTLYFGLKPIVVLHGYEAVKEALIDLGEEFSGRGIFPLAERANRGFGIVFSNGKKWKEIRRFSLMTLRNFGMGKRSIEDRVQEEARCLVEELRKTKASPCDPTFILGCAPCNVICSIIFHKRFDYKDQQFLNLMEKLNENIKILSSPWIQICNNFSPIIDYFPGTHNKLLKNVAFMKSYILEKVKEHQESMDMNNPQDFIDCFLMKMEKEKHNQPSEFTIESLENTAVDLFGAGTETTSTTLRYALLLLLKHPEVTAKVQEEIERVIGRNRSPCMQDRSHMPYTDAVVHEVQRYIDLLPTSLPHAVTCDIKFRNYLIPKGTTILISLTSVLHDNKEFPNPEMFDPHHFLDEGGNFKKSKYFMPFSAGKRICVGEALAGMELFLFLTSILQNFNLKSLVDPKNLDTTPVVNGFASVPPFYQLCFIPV
# Ecoli tolC – blocks growth of E. coli BW25113 tolC mutant | growth inhibition, % at 10 µM (by protocol) | 2.2% of 65,000 active | OD615;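 active means growth inhibition at or above a cutoff equal to the mean over every tested compound plus 3 SD, cut at about 60% in these data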;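 further: growth measured after 20 h incubation at 37 °C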
#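 signal = optical density read at 615 nm | test system = E. coli ΔtolC::kan strain BW25113 | timing = 20 h compound exposure of bacteria at 37 °C | buffer or medium = LB medium plus 50 µg/mL kanamycin | compound dosing = 10 µM final, single dose | evaluation = % inhibition of E. coli growth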
# CYP2C9 activ – activators of human CYP2C9; recombinant CYP2C9, luciferin-H conversion, luminescence; stronger effect = higher value; factor 1 = untreated enzyme, 0 = blocked; P11712; activation factor at 5 µM; 1.4% of 96,000 active;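 active means activation factor of 2 or more for CYP2C9 at a 5 µM dose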;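 further: 0 = sulfaphenazole-blocked wells and 1 = vehicle-only wells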
# An asterisk follows results filed as active; · = no result shown.
SMILES,E coli WT exp,CYP2C19 inh,CYP2C19 act,CYP2C9 inh,Ecoli tolC,CYP2C9 activ
O=C(C1CCN(S(=O)(=O)c2cccnc2)CC1)N1CCN(c2ccc(Cl)cc2)CC1,·,·,·,·,-2,·
Cc1c(-c2cccs2)[n+](=O)c2c(n1[O-])CCCCC2,12,59*,0.4,49,-18,0.5
CCOC(=O)N1CCN(C(=O)CN(c2ccc3c(c2)OCO3)S(C)(=O)=O)CC1,4,38,0.6,-10,-5,1.1
CCn1c(SC(C)C(=O)NC2CCCc3ccccc32)nnc1-c1cccs1 (stereo not drawn),2,89*,0.1,86*,·,0.1
Cc1ccc(Nc2nc3nonc3nc2N(C)C)cc1,15,14,0.9,5,·,1
Cc1ccc2nc(SCC(=O)Nc3cc(C)on3)[nH]c2c1,16,76*,0.2,78*,0,0.2
O=C(c1ccccc1)c1ccc(OCCCN2CCCCC2)cc1,5,-18,1.2,-6,·,1.1
NC(=O)c1ccccc1OCC(=O)NC12CC3CC(CC(C3)C1)C2,5,12,0.9,-17,·,1.2
COc1ccc(-c2nsc(C(=O)N(c3ccc(F)cc3)C(C(=O)NC3CCCC3)c3ccc(OC)cc3)c2N)cc1 (stereo not drawn),-16,-6,1.1,10,·,0.9
c1ccc(CN2CCN(c3nc(-c4ccccc4)nc4ccccc34)CC2)cc1,-11,8,0.9,29,·,0.7
CC(C)N1C(=O)CCC1C(=O)NC1CCCC1 (stereo not drawn),-3,-2,1,22,-17,0.8
CCOc1cc(C2NC(=O)NC(C)=C2C(=O)OCc2ccccc2)ccc1O (stereo not drawn),-2,59*,0.4,71*,11,0.3
O=C1Nc2ccccc2SC(c2ccccc2)C1O (stereo not drawn),-3,-2,1,-18,-4,1.2
CCOc1ccc(CCNC(=O)C2CCCN(C(=O)N(C)C)C2)cc1OCC (stereo not drawn),-1,·,·,·,-15,·
COc1ccc(Cn2c(=O)n(Cc3ccco3)c(=N)c3c4c(sc32)COC(C)(C)C4)cc1,4,61*,0.4,91*,43,0.1
Cc1ccc(S(=O)(=O)N/N=C\c2ccc3c(c2)OCO3)cc1,4,59*,0.4,75*,·,0.3
O=C(O)Cc1ccc(C(=O)c2cccs2)s1,1,8,0.9,4,-1,1
Cc1noc(C)c1COC(=O)c1cccc(S(=O)(=O)N2CCCCCC2)c1,-14,91*,0.1,96*,37,0
CCC(=O)OC1CC(C)N(C(=O)c2ccccc2)c2ccc(C)cc21 (stereo not drawn),-1,25,0.8,11,·,0.9
CCCS(=O)(=O)N1CCCC(C(=O)NCCCN2CCN(c3ccccc3F)CC2)C1 (stereo not drawn),5,0,1,2,-16,1
Cn1cc(CC(=O)NCCCN2CCCC2)c2ccccc21,2,10,0.9,17,·,0.8
Cc1ccc(C2CC(c3ccccc3)=NN2C(=S)Nc2ccccc2)o1 (stereo not drawn),-8,34,0.7,56*,·,0.4
COC(=O)c1ccccc1-c1ccc(/C=C2\C(=O)N(c3ccccc3)N=C2c2ccccc2)o1,-45,94*,0.1,83*,·,0.2
Cc1nc(SCC(N)=O)[nH]c(=O)c1CCC(C)C,2,-2,1,9,·,0.9
COc1ccc(-n2c(N3CCN(C)CC3)nc3sc4c(c3c2=O)CCCCC4)cc1,-1,64*,0.4,41,0,0.6
SMILES,E coli WT exp,CYP2C19 inh,CYP2C19 act,CYP2C9 inh,Ecoli tolC,CYP2C9 activ
COc1cccc(NS(=O)(=O)c2ccc(S(=O)(=O)N3CCOCC3)cc2)c1,-7,93*,0.1,67*,-1,0.3
O=C(COc1ccccc1Cl)N1CCN(c2ccc([N+](=O)[O-])c(N3CCOCC3)c2)CC1,-1,32,0.7,85*,·,0.1
O=C(NCCN1CCOCC1)C1CCN(Cc2ccccc2O)CC1,-4,-16,1.2,8,-17,0.9
CC(=O)Nc1cccc2c1OCCO2,2,0,1,0,-17,1
O=C(CCCc1ccccc1)Nc1cccnc1,7,75*,0.3,50*,·,0.5
Cc1cc(Cl)ccc1NC(=S)NCCC(c1ccccc1)c1ccccc1,-22,88*,0.1,85*,·,0.2
O=c1oc(-c2cccc(S(=O)(=O)N3CCOCC3)c2)nc2ccccc12,-3,-4,1,30,-2,0.7
O=C(Nc1ccc2c(c1)OCO2)C(c1ccc(Cl)cc1)N1CCC2(CC1)OCCO2 (stereo not drawn),-12,52*,0.5,45,55,0.5
COC(=O)N1CC(C)N(C(=O)OC)CC1C (stereo not drawn),-4,13,0.9,4,-13,1
O=C(CSc1nnnn1C1CCCCC1)NCc1ccco1,-15,22,0.8,6,-15,0.9
O=C(NCCCN1CCOCC1)c1cc2cc(Cl)cc(Cl)c2oc1=O,·,·,·,·,-3,·
CCOC(=O)N1CCN(S(=O)(=O)c2ccc3c(c2)oc(=O)n3C)CC1,-3,58*,0.4,0,-19,1
CCOC(=O)C1C(=O)NC(N2CCN(Cc3ccccc3)CC2)=NC1c1ccco1 (stereo not drawn),7,-9,1.1,11,-7,0.9
Cn1c(SCC(=O)Nc2ccc3nc(SCC(=O)N4CCCC4)sc3c2)nnc1-c1ccccc1,-3,20,0.8,43,·,0.6
Cc1c(C)[n+](=O)c(-c2ccco2)c(C)n1[O-],0,17,0.8,17,-15,0.8
CC1CCc2sc(C(=O)NCc3ccc(F)cc3)cc2C1 (stereo not drawn),3,17,0.8,18,·,0.8
N#C/C(=C\c1ccccc1)C(=O)NC(=O)Oc1ccccc1,9,4,1,82*,·,0.2
N#CCSc1nc(N)c(C#N)c(C2CCCCC2)c1C#N,11,11,0.9,53*,24,0.5
CCOC(=O)C1=C(CSc2nc(C)cc(C)c2C#N)OC(N)=C(C#N)C1c1cccs1 (stereo not drawn),12,86*,0.1,42,7,0.6
O=C(CS(=O)(=O)Cc1ccccc1)N1CCN(c2cccc(C(F)(F)F)c2)CC1,-5,57*,0.4,12,26,0.9
CCOC(=O)C(C)Oc1ccc2c(CC)cc(=O)oc2c1C (stereo not drawn),5,35,0.6,60*,·,0.4
O=c1oc2ccccc2n1CCCOc1ccccc1,1,98*,0,70*,3,0.3
COc1ccc(S(=O)(=O)N2CCc3ccccc32)cc1C(=O)OCc1c(C)noc1C,-22,95*,0.1,99*,22,0
Clc1ccc(C2CC(c3ccccc3)Nc3ncnn32)cc1 (stereo not drawn),11,75*,0.2,32,23,0.7
COc1cccc(C(=O)N(c2ccc(OC)cc2OC)C2C=CS(=O)(=O)C2)c1 (stereo not drawn),-6,28,0.7,20,-12,0.8
